Measured values reported in article PMC3310921 (Bioorganic & medicinal chemistry, 2010).
“And” between values parts separate entries of the source, which are not always exact repeats. Equal values may be shown once. “Also recorded” adds a separate entry of the source. Read-outs that look alike come from different tables or passages of the source.

Experiments:
[1] = tested on: mice; test: Murine toxicity study; type: in vivo; conditions: for Neurotoxicity in mice (in words): 30, 100 and 300 mg/kg intraperitoneally, examined after 0.5 and 4 h
[2] = Cytotoxicity, average of the three normal cells; type: cell-based; conditions: human, HGF, HPC and HPLF normal cells (average of the three)
Outline: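 Human HGF gingival fibroblasts, HPC pulp cells and HPLF periodontal ligament fibroblasts were exposed to graded concentrations for 24 h, up to a maximum of 400 μM. CC50 is the concentration cutting viable cell number by 50%. It was read from dose–response curves from duplicate determinations, then averaged over the three normal cell types.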

[3] = tested on: HL-60 cells; test: Internucleosomal DNA fragmentation in HL-60 cells; type: cell-based, human; conditions: 6 h incubation
[4] = tested on: caspase-3 in HL-60 cells; test: Caspase-3 activation in HL-60 cells; type: cell-based, human; conditions: 5 h incubation
[5] = tested on: HSC-2 cells; test: Internucleosomal DNA fragmentation in HSC-2 cells; type: cell-based, human; conditions: 6 h incubation
Outline: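 After 6 h exposure of HSC-2 cells (HL-60 in parallel), cellular DNA was examined for internucleosomal laddering against a DNA molecular-weight marker.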

[6] = tested on: caspase-3 in HSC-2 cells; test: Caspase-3 activation in HSC-2 cells; type: cell-based, human; conditions: 5 h incubation
Outline: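 HSC-2 cells, with HL-60 run in parallel, were exposed to the test compound for 5 h, then assayed for caspase-3 activation. The reference was UV irradiation at 6 J/m²/min for 1 min, followed by 3 h incubation. Values are from n = 3.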

[7] = tested on: mice; conditions: recorded previously ref 25, cited from earlier work; for Neurotoxicity in mice (in words): 30, 100 and 300 mg/kg intraperitoneally, 0.5 and 4 h
[8] = tested on: HSC-2 squamous cell carcinoma cells; conditions: read-out: CC50 HSC-2, human malignant cells, cited from earlier work
[9] = tested on: HGF gingival fibroblasts; conditions: read-out: CC50 HGF; human normal cells; reported previously ref 26; cited from earlier work
[10] = tested on: HPC pulp cells; conditions: read-out: CC50 HPC; human normal cells; reported previously ref 26; cited from earlier work
[11] = tested on: HPLF periodontal ligament fibroblasts; conditions: read-out: CC50 HPLF; human normal cells; reported previously ref 26; cited from earlier work
[12] = tested on: HL-60 promyelocytic leukemia cells; conditions: read-out: CC50 HL-60, human malignant cells, cited from earlier work
[13] = tested on: HSC-4 squamous cell carcinoma cells; conditions: read-out: CC50 HSC-4; human malignant cells; reported previously ref 27; cited from earlier work
[14] = tested on: mice; conditions: cited from earlier work
[15] = 100 mg/kg intraperitoneally, 0.5 h
[16] = 300 mg/kg intraperitoneally, 0.5 h

O=C1/C(=C/c2ccccc2)CCC/C1=C\c1ccccc1[N+](=O)[O-] [Compound 1a]
Neurotoxicity in mice (in words) [1]: did not display any neurotoxic symptoms | CC50 at 24 h [2]: 45 µM

O=C1/C(=C/c2ccc(F)cc2)CCC/C1=C\c1ccccc1[N+](=O)[O-] [Compound 1b]
CC50 at 24 h [2]: 53 µM

O=C1/C(=C/c2ccc(Cl)cc2)CCC/C1=C\c1ccccc1[N+](=O)[O-] [Compound 1c]
Induction of internucleosomal DNA fragmentation [3]: induced the internucleosomal DNA fragmentation | Number of animals demonstrating neurological deficit/number of treated mice ([1]; 300 mg/kg intraperitoneally, 4 h): half or more | Activation of caspase-3 [4]: concentration-dependent activation of caspase-3 | Induction of internucleosomal DNA fragmentation [5]: no evidence | Activation of caspase-3 [6]: no evidence

COc1ccc(/C=C2\CCC/C(=C\c3ccccc3[N+](=O)[O-])C2=O)cc1 [Compound 1f]
CC50 at 24 h [2]: > 395 µM

COc1cc(/C=C2\CCC/C(=C\c3ccccc3[N+](=O)[O-])C2=O)cc(OC)c1OC [Compound 1g]
CC50 at 24 h [2]: 53 µM

O=C1/C(=C/c2ccccc2)CCC/C1=C\c1cccc([N+](=O)[O-])c1 [Compound 2a]
Number of animals demonstrating neurological deficit/number of treated mice [1, 15]: 2/8 | Number of animals demonstrating neurological deficit/number of treated mice [1, 16]: half or more and 2/4 | Neurotoxicity in mice (in words) [1]: Marginal neurotoxicity | CC50 at 24 h [2]: 19 µM

O=C1/C(=C/c2ccc(F)cc2)CCC/C1=C\c1cccc([N+](=O)[O-])c1 [Compound 2b]
Number of animals demonstrating neurological deficit/number of treated mice [1, 15]: 1/8 | CC50 at 24 h [2]: 39 µM

O=C1/C(=C/c2ccc(Cl)cc2)CCC/C1=C\c1cccc([N+](=O)[O-])c1 [Compound 2c]
CC50 at 24 h [2]: 32 µM

CN(C)c1ccc(/C=C2\CCC/C(=C\c3cccc([N+](=O)[O-])c3)C2=O)cc1 [Compound 2d]
Number of animals demonstrating neurological deficit/number of treated mice [1, 15]: 1/8 | Number of animals demonstrating neurological deficit/number of treated mice [1, 16]: 1/4

Cc1ccc(/C=C2\CCC/C(=C\c3cccc([N+](=O)[O-])c3)C2=O)cc1 [Compound 2e]
Neurotoxicity in mice (in words) [1]: did not display any neurotoxic symptoms | CC50 at 24 h [2]: > 331 µM

COc1ccc(/C=C2\CCC/C(=C\c3cccc([N+](=O)[O-])c3)C2=O)cc1 [Compound 2f]
Number of animals demonstrating neurological deficit/number of treated mice ([1]; 30 mg/kg intraperitoneally, 0.5 h): 1/4 | Neurotoxicity in mice (in words) [1]: Marginal neurotoxicity | CC50 at 24 h [2]: > 262 µM

COc1cc(/C=C2\CCC/C(=C\c3cccc([N+](=O)[O-])c3)C2=O)cc(OC)c1OC [Compound 2g]
CC50 at 24 h [2]: > 379 µM

O=C1/C(=C/c2ccccc2)CCC/C1=C\c1ccc([N+](=O)[O-])cc1 [Compound 3a]
Neurotoxicity in mice (in words) [1]: did not display any neurotoxic symptoms | CC50 at 24 h [2]: 259 µM

O=C1/C(=C/c2ccc(F)cc2)CCC/C1=C\c1ccc([N+](=O)[O-])cc1 [Compound 3b]
Number of animals demonstrating neurological deficit/number of treated mice [1, 15]: 1/8 | Neurotoxicity in mice (in words) [1]: Marginal neurotoxicity | CC50 at 24 h [2]: > 375 µM

O=C1/C(=C/c2ccc(Cl)cc2)CCC/C1=C\c1ccc([N+](=O)[O-])cc1 [Compound 3c]
Neurotoxicity in mice (in words) [7]: did not display any neurotoxic symptoms; also recorded: no neurotoxicity

CN(C)c1ccc(/C=C2\CCC/C(=C\c3ccc([N+](=O)[O-])cc3)C2=O)cc1 [Compound 3d]
Number of animals demonstrating neurological deficit/number of treated mice [1, 15]: 2/8

Cc1ccc(/C=C2\CCC/C(=C\c3ccc([N+](=O)[O-])cc3)C2=O)cc1 [Compound 3e]
Number of animals demonstrating neurological deficit/number of treated mice [1, 16]: half or more and 3/4 | CC50 at 24 h [2]: > 280 µM

COc1ccc(/C=C2\CCC/C(=C\c3ccc([N+](=O)[O-])cc3)C2=O)cc1 [Compound 3f]
CC50 ([8]; reported previously ref 26): > 400 µM | CC50 [9]: > 400 µM | CC50 [10]: > 400 µM | CC50 [11]: > 400 µM | CC50 ([12]; reported previously ref 26): > 400 µM

COc1cc(/C=C2\CCC/C(=C\c3ccc([N+](=O)[O-])cc3)C2=O)cc(OC)c1OC [Compound 3g]
Number of animals demonstrating neurological deficit/number of treated mice [7, 15]: 2/8 | Neurotoxicity in mice (in words) [7]: Marginal neurotoxicity

O=C1CCCC/C1=C\c1ccccc1[N+](=O)[O-] [Compound 4a]
Number of animals demonstrating neurological deficit/number of treated mice [1, 16]: 1/4 | Neurotoxicity in mice (in words) [1]: Marginal neurotoxicity | CC50 at 24 h [2]: 146 µM

O=C1CCCC/C1=C\c1cccc([N+](=O)[O-])c1 [Compound 4b]
Number of animals demonstrating neurological deficit/number of treated mice [1, 16]: 1/4 | CC50 at 24 h [2]: 60 µM

COc1ccc(/C=C2\CCC/C(=C\c3ccc([N+](=O)[O-])cc3)C2=O)c(OC)c1OC [Compound 5a, 6-(4-Nitrobenzylidene)-2-(2,3,4-trimethoxybenzylidene) cyclohexanone]
Neurotoxicity in mice (in words) [1]: did not display any neurotoxic symptoms

COc1cc(OC)c(OC)cc1/C=C1\CCC/C(=C\c2ccc([N+](=O)[O-])cc2)C1=O [Compound 5b, 6-(4-Nitrobenzylidene)-2-(2,4,5-trimethoxybenzylidene) cyclohexanone]
Number of animals demonstrating neurological deficit/number of treated mice [1, 15]: 1/8 | Number of animals demonstrating neurological deficit/number of treated mice [1, 16]: 1/4 | Neurotoxicity in mice (in words) [1]: Marginal neurotoxicity

N[C@@H](Cc1ccc(N(CCCl)CCCl)cc1)C(=O)O [Melphalan, reference compound]
CC50 ([8]; reported previously ref 27): 35 µM | CC50 [13]: 81 µM | LD50 [14]: 4.0 mg/kg | CC50 ([12]; reported previously ref 27): 6 µM
